Source: ChEMBL document CHEMBL4311947, “Discovery of Novel Naphthylphenylketone and Naphthylphenylamine Derivatives as Cell Division Cycle 25B (CDC25B) Phosphatase Inhibitors: Design, Synthesis, Inhibition Mechanism, and in Vitro Efficacy against Melanoma Cell Lines” (J Med Chem, 2019)
The source made the active and inactive calls. No cut-off for these calls is given here.

What was measured:
[1] = target: T1, M-phase inducer phosphatase 2 (Homo sapiens, UniProt P30305); experiment: Non-competitive inhibition of N-terminal His6-tagged human CDC25B (377 to 550 residues) expressed in Escherichia coli BL21(DE3) cells using OMFP as substrate by double reciprocal Lineweaver-Burk plot analysis
T1 sequence (P30305 whole entry): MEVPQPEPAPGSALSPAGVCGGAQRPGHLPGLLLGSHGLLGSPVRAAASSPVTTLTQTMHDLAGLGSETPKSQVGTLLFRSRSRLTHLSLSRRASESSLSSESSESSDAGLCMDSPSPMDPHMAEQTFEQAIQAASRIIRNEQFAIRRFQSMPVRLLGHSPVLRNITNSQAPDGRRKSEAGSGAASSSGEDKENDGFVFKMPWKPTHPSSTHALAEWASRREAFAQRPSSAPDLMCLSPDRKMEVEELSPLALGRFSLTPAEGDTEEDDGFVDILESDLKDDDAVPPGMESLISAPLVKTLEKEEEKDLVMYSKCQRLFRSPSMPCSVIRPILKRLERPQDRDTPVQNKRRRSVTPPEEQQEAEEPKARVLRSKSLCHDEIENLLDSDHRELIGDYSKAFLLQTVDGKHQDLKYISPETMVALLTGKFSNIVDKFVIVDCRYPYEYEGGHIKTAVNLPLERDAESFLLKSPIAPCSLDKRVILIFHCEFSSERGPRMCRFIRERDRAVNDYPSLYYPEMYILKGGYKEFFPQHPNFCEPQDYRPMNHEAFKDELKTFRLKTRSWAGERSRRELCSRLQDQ
How it was run: (§1)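 Recombinant CDC25 form (15–25 nM) in 20 mM Tris-HCl pH 7.8, 0.5 mM TCEP, 1% (v/v) DMSO, with or without inhibitor. Reaction started with 0.5–25 µM OMFP; O-methylfluorescein formation followed continuously at 30°C (ex 485/em 530 nm). Initial rates (AU/min) analysed in Lineweaver-Burk plots for Vmax, KM and mechanism; Ki averaged from at least three independent experiments, only roughly estimated for mixed inhibition.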

[2] = target: T2, M-phase inducer phosphatase 2 (Homo sapiens) (UniProt P30305); experiment: Inhibition of N-terminal His6-tagged human CDC25B (377 to 550 residues) expressed in Escherichia coli BL21(DE3) cells assessed as reduction in Vmax using OMFP as substrate by double reciprocal Lineweaver-Burk plot analysis; how it was run: as §1
T2 sequence (whole entry): T1 sequence (P30305 whole entry)

[3] = target: T3, M-phase inducer phosphatase 1 (Homo sapiens, UniProt P30304); experiment: Inhibition of N-terminal His6-tagged human CDC25A (336 to 508 residues) expressed in Escherichia coli BL21(DE3) cells using OMFP as substrate by double reciprocal Lineweaver-Burk plot analysis; how it was run: as §1
T3 sequence (P30304 whole entry): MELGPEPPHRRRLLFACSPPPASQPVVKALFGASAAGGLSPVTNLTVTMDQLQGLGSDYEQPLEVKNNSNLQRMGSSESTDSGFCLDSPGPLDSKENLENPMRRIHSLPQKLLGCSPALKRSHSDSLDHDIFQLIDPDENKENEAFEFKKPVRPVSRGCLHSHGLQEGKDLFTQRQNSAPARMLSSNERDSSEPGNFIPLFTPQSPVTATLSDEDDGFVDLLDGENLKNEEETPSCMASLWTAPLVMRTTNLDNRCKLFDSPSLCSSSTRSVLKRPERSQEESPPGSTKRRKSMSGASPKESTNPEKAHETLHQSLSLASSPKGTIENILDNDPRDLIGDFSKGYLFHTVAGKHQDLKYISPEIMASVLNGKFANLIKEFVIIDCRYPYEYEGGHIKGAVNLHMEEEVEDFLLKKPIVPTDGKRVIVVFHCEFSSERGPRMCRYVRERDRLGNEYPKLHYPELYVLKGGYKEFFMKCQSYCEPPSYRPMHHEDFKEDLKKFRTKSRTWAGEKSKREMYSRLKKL

[4] = target: T4, M-phase inducer phosphatase 3 (Homo sapiens, UniProt P30307); experiment: Inhibition of N-terminal His6-tagged human CDC25C (280 to 454 residues) expressed in Escherichia coli BL21(DE3) cells using OMFP as substrate by double reciprocal Lineweaver-Burk plot analysis; how it was run: as §1
T4 sequence (P30307 whole entry): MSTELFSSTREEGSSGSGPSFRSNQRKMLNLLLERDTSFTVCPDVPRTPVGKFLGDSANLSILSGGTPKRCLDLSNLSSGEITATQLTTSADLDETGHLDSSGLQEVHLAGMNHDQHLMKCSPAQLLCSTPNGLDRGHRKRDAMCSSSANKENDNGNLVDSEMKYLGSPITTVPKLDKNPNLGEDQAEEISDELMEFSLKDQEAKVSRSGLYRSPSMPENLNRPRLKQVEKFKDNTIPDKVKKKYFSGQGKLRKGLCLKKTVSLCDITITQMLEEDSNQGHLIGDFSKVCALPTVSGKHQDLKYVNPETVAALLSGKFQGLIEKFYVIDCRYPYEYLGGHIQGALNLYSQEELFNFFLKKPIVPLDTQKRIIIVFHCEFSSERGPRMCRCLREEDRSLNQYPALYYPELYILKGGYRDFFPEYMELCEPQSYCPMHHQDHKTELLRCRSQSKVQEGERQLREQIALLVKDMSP

[5] = target: T1, M-phase inducer phosphatase 2; experiment: Mixed inhibition of N-terminal His6-tagged human CDC25B (377 to 550 residues) expressed in Escherichia coli BL21(DE3) cells using OMFP as substrate by double reciprocal Lineweaver-Burk plot analysis; how it was run: as §1
[6] = target: T1, M-phase inducer phosphatase 2; experiment: Uncompetitive inhibition of N-terminal His6-tagged human CDC25B (377 to 550 residues) expressed in Escherichia coli BL21(DE3) cells using OMFP as substrate by double reciprocal Lineweaver-Burk plot analysis; how it was run: as §1
[7] = target: T2, M-phase inducer phosphatase 2 (Homo sapiens); experiment: Inhibition of N-terminal His6-tagged human CDC25B (377 to 550 residues) expressed in Escherichia coli BL21(DE3) cells at 1.5 uM by spectrofluorimetric analysis
How it was run: (§2)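 Intrinsic fluorescence of 1 µM recombinant CDC25B in 20 mM Tris·HCl pH 7.8, 0.5 mM TCEP, 0.5% (v/v) DMSO, recorded at 20°C with 280 nm excitation and 10 nm slits, without or with added NPA derivative. OMFP substrate omitted.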

[8] = target: T2, M-phase inducer phosphatase 2 (Homo sapiens); experiment: Inhibition of N-terminal His6-tagged human CDC25B (377 to 550 residues) expressed in Escherichia coli BL21(DE3) cells at 3 uM by spectrofluorimetric analysis; how it was run: as §2
[9] = target: T2, M-phase inducer phosphatase 2 (Homo sapiens); experiment: Inhibition of N-terminal His6-tagged human CDC25B (377 to 550 residues) expressed in Escherichia coli BL21(DE3) cells at 4 uM by spectrofluorimetric analysis; how it was run: as §2
A2058 = experiment: Cytotoxicity against human A2058 cells at 50 uM after 48 hrs by MTT assay; assay type: functional, cell-based
How it was run: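 Cells seeded at 4×10^4/well, treated 24 h after plating with inhibitor or 0.5% (v/v) DMSO vehicle for 24, 48 or 72 h. MTT added, 3 h at 37°C under 5% CO2, formazan solubilised, absorbance at 570 nm. Viability in arbitrary units, mean ± SE of at least three independent experiments versus control. Cells grown in DMEM/10% FBS at 37°C, 5% CO2; BJ-5ta cultured in 4:1 DMEM/Medium 199 with hygromycin B.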

Ki [1]	inhibition [2]	SMILES	other results
7.1 µM	Active	COc1ccc(C(=O)c2ccccc2C(=O)O)c2ccccc12	–
9.9 µM	Active	CCOC(=O)c1ccccc1Nc1cccc2c(N)cccc12	–
7.4 µM	Active	CCOC(=O)c1ccccc1Nc1cccc2c(O)cccc12	–
6.5 µM	Active	Nc1cccc2c(Nc3ccccc3C(=O)O)cccc12	–
5.8 µM	Active	O=C(O)c1cccc(Nc2cc(O)cc3ccccc23)c1	–
6.9 µM	Active	CCOC(=O)c1ccccc1Nc1ccc(OC)c2ccccc12	–
0.8 µM	–	Nc1cccc2c(Nc3cccc(C(=O)O)c3)cccc12 [listing 1 of 3 here]	–
16.9 µM	Active	COc1cc(Nc2ccccc2C(=O)O)c2ccccc2c1	–
11.9 µM	Active	CCOC(=O)c1cccc(Nc2ccc(OC)c3ccccc23)c1	–
–	–	Nc1cccc2c(Nc3cccc(C(=O)O)c3)cccc12 [listing 2 of 3 here]	Ki [3]: 0.6 µM; Ki [4]: 4 µM
–	Active	COc1cc(C(=O)c2ccccc2C(=O)O)c2ccccc2c1	Ki [5]: 36 µM
–	Active	COc1ccc(Nc2cccc(C(=O)O)c2)c2ccccc12	Ki [6]: 45 µM
–	Active	O=C(O)c1ccccc1Nc1cccc2ccccc12	Ki [6]: 22 µM
–	Active	COc1cc(Nc2cccc(C(=O)O)c2)c2ccccc2c1	Ki [6]: 55 µM
–	Active	O=C(O)c1cccc(Nc2cccc3ccccc23)c1	Ki [5]: 30 µM
–	Active	CCOC(=O)c1ccccc1C(=O)c1cccc2ccccc12	Ki [5]: 54 µM

Ki [1]	inhibition [2]	SMILES	other results
4.9 µM	Active	CCOC(=O)c1cccc(Nc2cccc3c(O)cccc23)c1	–
36 µM	Active	CCOC(=O)c1cccc(Nc2cccc3c(N)cccc23)c1	–
–	Active	Nc1cccc2c(Nc3cccc(C(=O)O)c3)cccc12 [listing 3 of 3 here]	inhibition [7]: Active
–	Active	CCOC(=O)c1ccccc1Nc1cc(OC)cc2ccccc12	Ki [6]: 12.5 µM
2.7 µM	Active	O=C(O)c1ccccc1Nc1ccc(O)c2ccccc12	–
1.4 µM	Active	Nc1ccc(Nc2cccc(C(=O)O)c2)c2ccccc12	inhibition [8]: Active
5.1 µM	Active	O=C(O)c1ccccc1Nc1cc(O)cc2ccccc12	–
–	Active	COc1ccc(Nc2ccccc2C(=O)O)c2ccccc12	Ki [6]: 6.1 µM
–	Active	O=C(O)c1cccc(Nc2ccc(O)c3ccccc23)c1	Ki [6]: 6.4 µM
–	Active	CCOC(=O)c1ccccc1Nc1cccc2ccccc12	Ki [6]: 2.8 µM; Ki [3]: 0.6 µM; Ki [4]: 0.4 µM; inhibition [9]: inactive
–	Active	O=C(O)c1ccccc1C(=O)c1cccc2ccccc12	Ki [5]: 69 µM
2.9 µM	Active	O=C(O)c1cccc(Nc2cccc3c(O)cccc23)c1	–
34 µM	Active	O=C(O)c1ccccc1C(=O)c1cc(O)cc2ccccc12	–
13.4 µM	Active	O=C(O)c1ccccc1Nc1cccc2c(O)cccc12	–
–	Active	CCOC(=O)c1cccc(Nc2cccc3ccccc23)c1	Activity (A2058): Active; Ki [6]: 7.3 µM

SMILES	Ki [1]	inhibition [2]	other results
c1ccc(Nc2cccc3ccccc23)cc1	–	Active	Ki [5]: 32 µM
